# ChEMBL document CHEMBL1122076, “Synthesis of 2-(alkylamino)-5,6- and -6,7-dihydroxy-3,4-dihydroquinazolines and evaluation as potential dopamine agonists” (J Med Chem, 1982)
# Calls of active or inactive are those of the source. The rule behind the calls is not given here.
# System: Canis familiaris
# Assay: Evaluated for the percentage vasodilation in the renal artery produced by 3000 nmol administered intra-arterially; NA is No Antagonistic activity
# Assay type: functional, organism-based
# Conditions: Canis lupus familiaris
# Outline: (§1)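 Anesthetized dogs fitted with an electromagnetic flow probe on the renal artery; a bent 25-gauge needle was inserted proximally into the artery for dosing. Phenoxybenzamine, 5 mg/kg ia, was infused first. A dopamine dose-response curve (11.75, 47, 188 nmol/dog) was run, then rising doses of test agent up to 3000 nmol were injected intra-arterially, each in 0.2 mL.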
row,Structure (SMILES),Vasodilation
1,CNC1=NCc2c(ccc(O)c2O)N1,inactive
2,NC1=NCc2c(ccc(O)c2O)N1,inactive
3,CN(C)C1=NCc2c(ccc(O)c2O)N1,inactive
4,CCCN(CCC)C1=NCc2c(ccc(O)c2O)N1,inactive
5,CN(C)C1CCc2c(ccc(O)c2O)C1 (stereo not given),inactive
6,CN(C)C1=NCc2cc(O)c(O)cc2N1,inactive
7,NC1CCc2c(ccc(O)c2O)C1 (stereo not given),inactive

# System: not listed separately
# Assay: Evaluated for the pKa value.
# Assay type: physicochemical
# Conditions: not given
# Outline: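 Hydrochloride salt titrated to determine the pKa of the ammonium ion. Values for related analogues were estimated by extrapolating the pKa values of the corresponding dimethyl ethers.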
row,pKa,Structure (SMILES)
1,11.1,COc1cc2c(cc1OC)NC(N)=NC2
2,12,NC1=NCc2cc(O)c(O)cc2N1
3,9.84,NCCc1ccc(O)c(O)c1 [DOPAMINE]

row,Structure (SMILES),pKa
1,NC1CCc2cc(O)c(O)cc2C1 (stereo not given),9.84
2,NC1CCc2c(ccc(O)c2O)C1 (stereo not given),9.84

# System: Canis familiaris
# Assay: Evaluated for the percentage vasodilation in the renal artery produced by 3000 nmol administered intra-arterially.
# Assay type: functional, Canis lupus familiaris
# Conditions: not given
# Outline: as §1
row,Structure (SMILES),Vasodilation
1,CNC1=NCc2cc(O)c(O)cc2N1,50%
2,CCCN(CCC)C1=NCc2cc(O)c(O)cc2N1,50%
3,NC1=NCc2cc(O)c(O)cc2N1,50%
